{
  "source": "ChEMBL document CHEMBL5360562",
  "about": "(Eur J Med Chem, 2023)",
  "key": {"[1]": {"test_system": "Pseudomonas aeruginosa", "test": "Antibacterial activity against Pseudomonas aeruginosa PAO1 assessed as inhibition of bacterial growth incubated for 16 hrs by broth microdilution method", "format": "functional", "summary_of_the_method": "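Standalone MIC by broth microdilution. 6 h day cultures in cation-adjusted Mueller-Hinton broth (CAMHB) diluted to 5×10^5 CFU/mL. Compound added from 10 mM DMSO stock to 200 μM (highest concentration), then twofold serial dilution. Incubated stationary at 37 °C for 16 h. OD600 read; MIC is lowest concentration with <10% growth versus positive control.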"}, "[2]": {"test_system": "Acinetobacter baumannii", "test": "Potentiation of rifampicin antibacterial activity against Acinetobacter baumannii AB5075 assessed as rifampicin MIC at 5 uM incubated for 16 hrs by broth microdilution method", "format": "functional", "summary_of_the_method": "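A. baumannii AB5075 6 h day cultures in CAMHB subcultured to 5×10^5 CFU/mL; adjuvant added from 10 mM DMSO stock at fixed concentration, then rifampicin (DMSO) twofold serially diluted in adjuvant-containing broth. Antibiotic-alone and adjuvant-alone control lanes.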"}, "[3]": {"test_system": "Acinetobacter baumannii", "test": "Potentiation of Azithromycin antibacterial activity against Acinetobacter baumannii AB5075 assessed as azithromycin MIC at 30 uM incubated for 16 hrs by broth microdilution method", "format": "functional"}, "[4]": {"test": "Metabolic stability in human liver microsomes assessed as parent compound remaining in presence of NADPH measured at 1 hr by UV-UPLC analysis", "format": "ADME, Microsome"}, "[5]": {"test_system": "Acinetobacter baumannii", "test": "Potentiation of Clarithromycin antibacterial activity against Acinetobacter baumannii AB5075 assessed as reduction in clarithromycin MIC at 20 uM incubated for 16 hrs by broth microdilution method", "format": "functional"}, "[6]": {"test_system": "Acinetobacter baumannii", "test": "Potentiation of Clarithromycin antibacterial activity against Acinetobacter baumannii AB5075 assessed as clarithromycin MIC at 30 uM incubated for 16 hrs by broth microdilution method", "format": "functional"}, "[7]": {"test_system": "Acinetobacter baumannii", "test": "Potentiation of erythromycin antibacterial activity against Acinetobacter baumannii AB5075 assessed as erythromycin MIC at 2.5 uM incubated for 16 hrs by broth microdilution method", "format": "functional"}, "[8]": {"test": "Antiproliferative against human HepG2 cells assessed as reduction in cell viability incubated for 24 hrs by XTT assay", "format": "toxicity, cell-based"}, "[9]": {"test_system": "Acinetobacter baumannii", "test": "Potentiation of rifampicin antibacterial activity against Acinetobacter baumannii AB5075 assessed as rifampicin MIC at 30 uM incubated for 16 hrs by broth microdilution method", "format": "functional"}, "[10]": {"test_system": "Acinetobacter baumannii", "test": "Potentiation of Clarithromycin antibacterial activity against Acinetobacter baumannii AB5075 assessed as clarithromycin MIC at 2.5 uM incubated for 16 hrs by broth microdilution method", "format": "functional"}, "[11]": {"test_system": "Acinetobacter baumannii", "test": "Potentiation of Clarithromycin antibacterial activity against Acinetobacter baumannii AB5075 assessed as fold reduction in clarithromycin MIC at 10 uM incubated for 16 hrs by broth microdilution method", "format": "functional", "summary_of_the_method": "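Checkerboard-style potentiation by broth microdilution. 6 h day cultures in CAMHB diluted to 5×10^5 CFU/mL. Adjuvant added from 10 mM DMSO stock at fixed concentration throughout. […] Controls: antibiotic alone, adjuvant alone, media only. Incubated stationary at 37 °C for 16 h. MIC is lowest concentration with no visible growth; fold reduction taken against the antibiotic-alone lane.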"}, "[12]": {"test_system": "Acinetobacter baumannii", "test": "Potentiation of Azithromycin antibacterial activity against Acinetobacter baumannii AB5075 assessed as azithromycin MIC at 5 uM incubated for 16 hrs by broth microdilution method", "format": "functional"}, "[13]": {"test_system": "Acinetobacter baumannii", "test": "Potentiation of Azithromycin antibacterial activity against Acinetobacter baumannii AB5075 assessed as azithromycin MIC at 7.5 uM incubated for 16 hrs by broth microdilution method", "format": "functional"}, "[14]": {"test_system": "Acinetobacter baumannii", "test": "Potentiation of Clarithromycin antibacterial activity against Acinetobacter baumannii AB3560 assessed as clarithromycin MIC at 10 uM incubated for 16 hrs by broth microdilution method", "format": "functional"}, "[15]": {"test_system": "Acinetobacter baumannii", "test": "Potentiation of Clarithromycin antibacterial activity against Acinetobacter baumannii AB3785 assessed as clarithromycin MIC at 10 uM incubated for 16 hrs by broth microdilution method", "format": "functional"}, "[16]": {"test_system": "Acinetobacter baumannii", "test": "Potentiation of erythromycin antibacterial activity against Acinetobacter baumannii AB5075 assessed as erythromycin MIC at 5 uM incubated for 16 hrs by broth microdilution method", "format": "functional"}, "[17]": {"test_system": "Acinetobacter baumannii", "test": "Potentiation of rifampicin antibacterial activity against Acinetobacter baumannii AB5075 assessed as rifampicin MIC at 20 uM incubated for 16 hrs by broth microdilution method", "format": "functional"}, "[18]": {"test_system": "Acinetobacter baumannii", "test": "Potentiation of erythromycin antibacterial activity against Acinetobacter baumannii AB5075 assessed as erythromycin MIC at 7.5 uM incubated for 16 hrs by broth microdilution method", "format": "functional"}},
  "data": [
    {"smiles": "Cl.Cl.Nc1nc(-c2ccc(NC(=O)Nc3cccc(-c4c[nH]c(N)n4)c3F)cc2F)c[nH]1", "values": [
      {"measurement": "MIC", "setting": "[1]", "result": 256, "unit": "µM"},
      {"measurement": "MIC", "setting": "[2]", "result": 0.125, "unit": "µg/mL"},
      {"measurement": "MIC", "setting": "[3]", "result": "≤ 0.062", "unit": "µg/mL"},
      {"measurement": "Stability", "setting": "[4]", "result": 87, "unit": "%"},
      {"measurement": "fold change (FC)", "setting": "[5]", "result": ">=512"},
      {"measurement": "MIC", "setting": "[5]; Acinetobacter baumannii, AB5075", "result": "≤ 0.062", "unit": "µg/mL"},
      {"measurement": "MIC", "setting": "[6]", "result": "≤ 0.062", "unit": "µg/mL"},
      {"measurement": "MIC", "setting": "[7]", "result": 32, "unit": "µg/mL"},
      {"measurement": "IC50 at 24 h", "setting": "[8]", "result": 208, "unit": "µg/mL"},
      {"measurement": "MIC", "setting": "[9]", "result": 1, "unit": "ng/mL"},
      {"measurement": "MIC", "setting": "[10]", "result": 0.125, "unit": "µg/mL"},
      {"measurement": "fold change (FC)", "setting": "[11]", "result": ">=512"},
      {"measurement": "MIC", "setting": "[12]", "result": 1, "unit": "µg/mL"},
      {"measurement": "MIC", "setting": "[13]", "result": 0.5, "unit": "µg/mL"},
      {"measurement": "MIC", "setting": "[14]", "result": "≤ 0.062", "unit": "µg/mL"},
      {"measurement": "MIC", "setting": "[15]", "result": "≤ 0.062", "unit": "µg/mL"},
      {"measurement": "MIC", "setting": "[16]", "result": 0.5, "unit": "µg/mL"},
      {"measurement": "MIC", "setting": "[17]", "result": 1, "unit": "ng/mL"},
      {"measurement": "MIC", "setting": "[18]", "result": 0.25, "unit": "µg/mL"}
    ]}
  ]
}
